MEKK2 mut-MEK5 = signal of MEK5 binding to mutant human MEKK2 PB1 domain; percent response, % at 10 µM; bead flow cytometry, Alexa488-MEK5 binding to MEKK2 mutant; 0.35% of 290,000 active; in the data active = percent response above about 24%, passing the limit was not always enough
MEKK2wt PB1 HTS = raises or lowers MEK5 binding to wildtype human MEKK2 PB1 domain; Q9Y2U5; 1.1% of 290,000 active; binding response (% of control), % at 10 µM; AID 1531; bead flow cytometry, Alexa488-MEK5 binding to MEKK2 WT; actives lie on both sides; in the data active = binding response below about 67% or above about 130%
MEKK3 PB1 HTS = MEKK3-MEK5 PB1 interaction, increase or decrease. Q99759. bead-based flow cytometry, Alexa488-MEK5 binding to MEKK3; actives lie on both sides; 0 = blocked by unlabeled MEK5, 100 = vehicle. binding response (% of control), % at 10 µM. 1.4% of 290,000 active. AID 1529;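 active = binding response more than 3 SD above or below the average of its plate-row segment, actives on both sides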;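 note: Alexa488 bead fluorescence after subtracting the streptavidin-only scavenger bead signal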
UBC13 inh = inhibitors of human UBC13 polyubiquitin chain formation; P61088; TR-FRET; inhibition, % at 20 µM; 0.47% of 330,000 active; in the data active = inhibition above about 45%, passing the limit was not always enough
Apaf1 inhib = inhibitors of human Apaf-1 apoptosome; O14727; reconstituted apoptosome caspase-3 activity, DEVD-Rh110 fluorescence; inhibition, % at 20 µM; 0.71% of 330,000 active; AID 489030; active = inhibition of at least 40% at 20 µM
Target sequence (O14727 whole entry, looked up): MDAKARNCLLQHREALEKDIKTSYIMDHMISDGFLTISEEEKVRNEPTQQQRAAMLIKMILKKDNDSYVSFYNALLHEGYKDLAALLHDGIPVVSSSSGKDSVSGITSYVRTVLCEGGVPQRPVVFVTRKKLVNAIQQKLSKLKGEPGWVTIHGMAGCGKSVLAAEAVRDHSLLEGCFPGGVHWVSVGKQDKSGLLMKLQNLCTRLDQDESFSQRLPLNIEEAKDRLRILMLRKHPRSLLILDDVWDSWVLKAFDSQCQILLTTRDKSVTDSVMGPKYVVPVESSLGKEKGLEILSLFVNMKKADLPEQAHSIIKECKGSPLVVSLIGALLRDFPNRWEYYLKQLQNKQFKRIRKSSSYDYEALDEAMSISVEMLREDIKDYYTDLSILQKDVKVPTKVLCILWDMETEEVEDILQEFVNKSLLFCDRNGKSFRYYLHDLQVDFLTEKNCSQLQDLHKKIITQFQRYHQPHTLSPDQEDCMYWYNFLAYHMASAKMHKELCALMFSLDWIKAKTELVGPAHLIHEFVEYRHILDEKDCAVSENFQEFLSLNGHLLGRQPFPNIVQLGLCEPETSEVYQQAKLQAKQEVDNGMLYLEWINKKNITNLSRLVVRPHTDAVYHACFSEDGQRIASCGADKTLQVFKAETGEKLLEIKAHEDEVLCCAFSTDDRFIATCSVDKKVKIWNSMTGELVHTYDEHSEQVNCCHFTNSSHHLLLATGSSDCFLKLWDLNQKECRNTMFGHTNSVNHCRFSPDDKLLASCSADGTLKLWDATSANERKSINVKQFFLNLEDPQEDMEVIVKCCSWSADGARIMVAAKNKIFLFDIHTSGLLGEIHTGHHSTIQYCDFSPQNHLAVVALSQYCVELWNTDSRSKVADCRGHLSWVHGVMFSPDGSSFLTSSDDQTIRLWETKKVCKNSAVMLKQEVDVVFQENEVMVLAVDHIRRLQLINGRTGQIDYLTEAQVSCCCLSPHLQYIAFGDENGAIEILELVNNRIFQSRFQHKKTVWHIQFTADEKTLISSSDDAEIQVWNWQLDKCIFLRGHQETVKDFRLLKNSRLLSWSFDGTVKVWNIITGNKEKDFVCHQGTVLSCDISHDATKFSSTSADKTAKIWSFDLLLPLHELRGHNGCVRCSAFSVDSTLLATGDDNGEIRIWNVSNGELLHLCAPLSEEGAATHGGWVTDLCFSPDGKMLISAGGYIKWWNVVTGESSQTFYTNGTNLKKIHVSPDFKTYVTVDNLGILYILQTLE
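Assay system – apoptosome proteins · Medium – Hepes buffer, pH 7.5 · Also added – cytochrome c with DEVD-Rh110 · Timing – 30 min compound preincubation, 50 min activation, room temperature · Detection – Rh110 fluorescence, excitation 480 nm, emission 540 nm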
Apaf-1 inh conf2 = Apaf-1 inhibition, single-dose confirmed | shares compounds with Apaf1 inhib | reconstituted apoptosome, caspase-3 DEVD-Rh110 fluorescence | inhibition, % at 20 µM | 25% of 1,800 active | AID 504614;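 active = mean inhibition of at least 40% at 20 µM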
Rh110 quench = counter-screen for Apaf-1 inhibitors: fluorescence interference. shares compounds with Apaf1 inhib. Rh110 fluorescence interference, quenched caspase reaction. activation (fluorescence interference), % at 20 µM. 1,800 tested, under 10 active. AID 504615;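 active = signal rise of 40% or more at 20 µM, treated as a fluorescence artifact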
Apaf1 inh interf = counter-screen for Apaf-1 inhibitors: fluorescence interference, dose response | shares compounds with Apaf1 inhib | fluorescence interference counterscreen, Apaf-1 assay format | IC50, µM | 460 tested, under 10 active | AID 588538; call rule not given here
Numbers stand for hits. Sampled rows, rich in hits. Any-hit rate of the full collection: about 2.9%.

For CC(C)COc1ccc(C(=O)Nc2scc(-c3ccc(Cl)cc3Cl)c2C(N)=O)cc1 the results were UBC13 inh inactive, Apaf1 inhib 45.1, Apaf-1 inh conf2 inactive and Rh110 quench inactive.
OCCNC(=S)Nc1ccc2nsnc2c1 was read as MEKK2 mut-MEK5 inactive, MEKK2wt PB1 HTS inactive, MEKK3 PB1 HTS inactive, UBC13 inh inactive, Apaf1 inhib 96.9, Apaf-1 inh conf2 inactive and Rh110 quench inactive.
`COc1cccc(/C=N/NC(=O)NC23CC4CC(CC(C4)C2)C3)c1O` gave UBC13 inh inactive, Apaf1 inhib 40.1, Apaf-1 inh conf2 inactive and Rh110 quench inactive.
Screening CN(C)CCCN(C(=O)c1ccc(S(=O)(=O)N2CCCCCC2)cc1)c1nc2c(F)cc(F)cc2s1 returned UBC13 inh inactive and Apaf1 inhib inactive.
CN(/N=C/c1cc(Cl)ccc1O)C1=NS(=O)(=O)c2ccccc21 was read as MEKK2 mut-MEK5 inactive, MEKK2wt PB1 HTS inactive, MEKK3 PB1 HTS inactive, UBC13 inh inactive and Apaf1 inhib inactive.
`O=C(OCc1nnc(-c2ccccc2)o1)c1ccc([N+](=O)[O-])s1` gave UBC13 inh inactive, Apaf1 inhib 47.2, Apaf-1 inh conf2 inactive and Rh110 quench inactive.
Screening CSC(=NC#N)N1CCN(C(c2ccccc2)c2ccccc2)CC1 returned MEKK2 mut-MEK5 inactive, MEKK2wt PB1 HTS inactive, MEKK3 PB1 HTS inactive, UBC13 inh inactive and Apaf1 inhib inactive.
Screening O=C(O)CCCc1ccc2ccc3cccc4ccc1c2c34 returned MEKK2 mut-MEK5 inactive, MEKK2wt PB1 HTS inactive, MEKK3 PB1 HTS inactive, UBC13 inh inactive and Apaf1 inhib inactive.
For CC(C)c1cc(N2CCC(=O)NC2=O)cc(C(=O)O)c1O the results were MEKK2 mut-MEK5 inactive, MEKK2wt PB1 HTS inactive, MEKK3 PB1 HTS inactive, UBC13 inh inactive and Apaf1 inhib inactive.
`Cc1cccc(OCC(O)Cn2c(=N)n(Cc3ccccc3)c3ccccc32)c1` (centres undefined) gave MEKK2 mut-MEK5 inactive, MEKK2wt PB1 HTS inactive, MEKK3 PB1 HTS inactive, UBC13 inh inactive, Apaf1 inhib 58, Apaf-1 inh conf2 inactive and Rh110 quench inactive.
Screening N#C/C(=C\C=C\c1ccccc1)c1nc(-c2ccc3c(c2)OCO3)cs1 returned MEKK2 mut-MEK5 inactive, MEKK2wt PB1 HTS inactive, MEKK3 PB1 HTS inactive, UBC13 inh inactive and Apaf1 inhib inactive.
`O=[N+]([O-])c1ccc(O)c(C=Nc2cccc3ccccc23)c1` gave MEKK2 mut-MEK5 inactive, MEKK2wt PB1 HTS inactive, MEKK3 PB1 HTS inactive, UBC13 inh inactive, Apaf1 inhib 88, Apaf-1 inh conf2 inactive and Rh110 quench inactive.
For CCC(=O)OCCNc1cc(Sc2nc3ccccc3[nH]2)c2nonc2c1[N+](=O)[O-] the results were MEKK2 mut-MEK5 inactive, MEKK2wt PB1 HTS inactive and MEKK3 PB1 HTS inactive.
`O=C(N/N=C\C=C\c1ccc([N+](=O)[O-])o1)c1cccs1` gave MEKK2 mut-MEK5 inactive, MEKK2wt PB1 HTS inactive, MEKK3 PB1 HTS inactive, UBC13 inh inactive, Apaf1 inhib 49, Apaf-1 inh conf2 inactive and Rh110 quench inactive.
Screening CC1=NN(Cc2ccccc2)C(=O)C1 returned MEKK2 mut-MEK5 inactive, MEKK2wt PB1 HTS inactive, MEKK3 PB1 HTS inactive, UBC13 inh inactive, Apaf1 inhib 65, Apaf-1 inh conf2 inactive and Rh110 quench inactive.
For N#CC1=C(N)Oc2n[nH]c(-c3cccs3)c2C1c1ccsc1 (centres undefined) the results were MEKK2 mut-MEK5 inactive, MEKK2wt PB1 HTS inactive, MEKK3 PB1 HTS inactive, UBC13 inh inactive, Apaf1 inhib 82.9, Apaf-1 inh conf2 inactive and Rh110 quench inactive.
CCOC(=O)CCc1c(C)nc(-n2[nH]c(C)c(CCO)c2=O)[nH]c1=O was read as MEKK2 mut-MEK5 inactive, MEKK2wt PB1 HTS inactive, MEKK3 PB1 HTS inactive, UBC13 inh inactive and Apaf1 inhib inactive.
COc1cc(/C=C2/C(=O)N(c3ccc([N+](=O)[O-])cc3)N=C2N2CCOCC2)ccc1O was read as MEKK2 mut-MEK5 inactive, MEKK2wt PB1 HTS inactive, MEKK3 PB1 HTS inactive, UBC13 inh inactive, Apaf1 inhib 86, Apaf-1 inh conf2 inactive and Rh110 quench inactive.
CCCCCCCC(=O)NN=C1CCN(Cc2ccccc2)CC1 was read as MEKK2 mut-MEK5 inactive, MEKK2wt PB1 HTS inactive, MEKK3 PB1 HTS inactive, UBC13 inh inactive and Apaf1 inhib inactive.
`CCCCCCSc1ccc(-c2nc3ccc(C)cn3c2NCc2ccccc2)cc1OC` gave UBC13 inh inactive, Apaf1 inhib 41.5, Apaf-1 inh conf2 inactive and Rh110 quench inactive.
Screening CCN(CC)CCCNC1=C(Cl)C(=O)c2ccccc2C1=O returned MEKK2 mut-MEK5 inactive, MEKK2wt PB1 HTS inactive, MEKK3 PB1 HTS inactive, UBC13 inh inactive, Apaf1 inhib 50.4, Apaf-1 inh conf2 65.1, Rh110 quench inactive and Apaf1 inh interf inactive.
`COc1ccc(N)cc1-n1c(C)ccc1C` gave MEKK2 mut-MEK5 inactive, MEKK2wt PB1 HTS inactive, MEKK3 PB1 HTS inactive, UBC13 inh inactive, Apaf1 inhib 83.7, Apaf-1 inh conf2 inactive and Rh110 quench inactive.
For Cc1ccc(NC2=C/C(=N/S(=O)(=O)c3cccs3)c3ccccc3C2=O)cc1C the results were MEKK2 mut-MEK5 inactive, MEKK2wt PB1 HTS inactive and MEKK3 PB1 HTS inactive.
CN1CCN(S(=O)(=O)c2cccc(C(=O)Oc3ccc(C(C)(C)C)cc3)c2)CC1 was read as UBC13 inh inactive, Apaf1 inhib inactive, Apaf-1 inh conf2 inactive and Rh110 quench inactive.
For O=[N+]([O-])c1ccc(O)c(C=Nc2cccc3ncccc23)c1 the results were MEKK2 mut-MEK5 inactive, MEKK2wt PB1 HTS inactive, MEKK3 PB1 HTS inactive, UBC13 inh inactive, Apaf1 inhib 91, Apaf-1 inh conf2 inactive and Rh110 quench inactive.
CCOC(=O)N1CCC(N2C(=O)c3ccccc3C2Nc2ccc(C)cc2)CC1 (centres undefined) was read as MEKK2 mut-MEK5 inactive, MEKK2wt PB1 HTS inactive, MEKK3 PB1 HTS inactive, UBC13 inh inactive and Apaf1 inhib inactive.
For O=C1C(N2CCOCC2)=C(n2nnc3ccccc32)C(=O)c2ccccc21 the results were MEKK2 mut-MEK5 inactive, MEKK2wt PB1 HTS inactive, MEKK3 PB1 HTS inactive, UBC13 inh inactive, Apaf1 inhib 93.6, Apaf-1 inh conf2 96.8, Rh110 quench inactive and Apaf1 inh interf inactive.
Screening COc1ccc(C(C)=O)cc1COC(=O)CSCC(=O)Nc1ccc(C)cc1 returned UBC13 inh inactive and Apaf1 inhib inactive.
`C/C(=N/NC(=O)CN1CCN(Cc2ccccc2)CC1)c1ccc([N+](=O)[O-])cc1` gave MEKK2 mut-MEK5 inactive, MEKK2wt PB1 HTS inactive, MEKK3 PB1 HTS inactive, UBC13 inh inactive and Apaf1 inhib inactive.
